The IC50 is the concentration that inhibits the measured activity by half. A low value points to inhibition by little substance. A word on the CC50: it is the concentration that lowers cell viability or growth by half. Low values mean greater toxicity to the cells, high ones lower toxicity to the cells. One may read the MIC as the smallest concentration in the dilution series that meets the test's criterion for growth inhibition.

≈ marks a conversion by molar mass, not a printed value. Where a SMILES comes first, the peptide text is derived from it.

One assay concerns MDA-MB-231. The assay is described as follows: Cytotoxicity against human MDA-MB-231 cells after 72 hrs by MTS assay. In kind it is functional, cell-based. Particulars: MDA-MB-231, 72 h. Put shortly:
(§1)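 Cells plated at 4 × 10³ cells/well, left overnight, then exposed to increasing concentrations (0.064–40 μM) diluted from DMSO solution into culture medium. After 72 h, MTS/PMS reagent added; absorbance read at 490 nm. Viability = (OD_treat − OD_blank)/(OD_control − OD_blank) × 100%, mean of triplicate wells; DMSO + medium untreated cells as control.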
On the technique in general: Tetrazolium assays rely on reduction of a dye to a coloured formazan, in cell work by metabolically active cells.

The test system of assay [1] is KB. The assay can be described thus: Cytotoxicity against human KB cells after 72 hrs by MTS assay. In kind it is functional, cell-based. Put shortly:
as §1

Assay [2] can be described thus: Cytotoxicity against mouse EAC cells. In kind it is functional. Particulars: Ehrlich.
A further assay relates to Pseudomonas aeruginosa. The assay is described as follows: Antimicrobial activity against Pseudomonas aeruginosa. In kind it is functional.
The test system of assay [3] is KB. The assay is described as follows: Cytotoxicity against human KB cells. The assay is classed as functional, cell-based.
Assay [4] is described as follows: Cytotoxicity against mouse DLA cells. In kind it is functional.
For another assay, the system named is Jurkat. The assay is described as follows: Cytotoxicity against human Jurkat T cells after 72 hrs by MTS assay. The assay is classed as functional, cell-based. Put shortly:
as §1

The next assay concerns MOLT-4. The assay is described as follows: Cytotoxicity against human MOLT4 cells after 72 hrs by MTS assay. The assay is classed as functional, cell-based. Particulars: MOLT-4, 72 h. Put shortly: as §1
In another assay the test system is Candida albicans. The assay can be described thus: Antimicrobial activity against Candida albicans. In kind it is functional.
The test system of a further assay is Escherichia coli. The assay is described as follows: Antimicrobial activity against Escherichia coli. In kind it is functional.

For the compound `CC(C)C[C@@H]1NC(=O)CNC(=O)[C@H](Cc2ccccc2)NC(=O)[C@H](Cc2ccc(O)cc2)NC(=O)[C@H](C)NC(=O)CNC1=O` (HELM PEPTIDE1{A.Y.F.G.L.G}$PEPTIDE1,PEPTIDE1,1:R1-6:R2$$$V2.0), the IC50 with MDA-MB-231 and in the assay with KB [1] was over 10 µM in each case.

On to `C[C@@H]1NC(=O)CNC(=O)[C@H](Cc2ccccc2)NC(=O)[C@H](Cc2ccc(O)cc2)NC(=O)[C@@H]2CCCN2C(=O)CNC1=O` (HELM PEPTIDE1{A.G.P.Y.F.G}$PEPTIDE1,PEPTIDE1,1:R1-6:R2$$$V2.0), for which the IC50 with MDA-MB-231 and in the assay on KB [1] was over 10 µM throughout.

In the case of `CC(C)C[C@@H]1NC(=O)CNC(=O)[C@H](C)NC(=O)[C@H](Cc2ccc(O)cc2)NC(=O)[C@@H]2CCCN2C(=O)CNC1=O` (HELM PEPTIDE1{A.G.L.G.P.Y}$PEPTIDE1,PEPTIDE1,1:R1-6:R2$$$V2.0), the IC50 with MDA-MB-231 and in the assay with KB [1] was over 10 µM in each case.

`COc1cccc2c1C(=O)c1c(O)c3c(c(O)c1C2=O)C[C@@](O)(C(=O)CO)C[C@@H]3O[C@H]1C[C@H](N)[C@H](O)[C@H](C)O1` [DOXORUBICIN] had an IC50 in the assay on MDA-MB-231 of 0.04 µM.

Take `CC(C)C[C@@H]1NC(=O)CNC(=O)[C@H](Cc2ccccc2)NC(=O)[C@H](C)NC(=O)[C@@H]2CCCN2C(=O)CNC1=O` (HELM PEPTIDE1{A.F.G.L.G.P}$PEPTIDE1,PEPTIDE1,1:R1-6:R2$$$V2.0): the IC50 with MDA-MB-231 and with KB [1] was over 10 µM in each case.

On to `CC(C)C[C@@H]1NC(=O)CNC(=O)[C@H](Cc2ccccc2)NC(=O)[C@H](Cc2ccc(O)cc2)NC(=O)CNC(=O)CNC1=O` (HELM PEPTIDE1{F.G.L.G.G.Y}$PEPTIDE1,PEPTIDE1,1:R1-6:R2$$$V2.0), for which the IC50 in the assay with MDA-MB-231 and with KB [1] was over 10 µM in each case.

Turning to `CC(C)C[C@@H]1NC(=O)CNC(=O)[C@H](Cc2ccccc2)NC(=O)[C@H](Cc2ccc(O)cc2)NC(=O)[C@@H]2CCCN2C(=O)[C@H](C)NC1=O` (HELM PEPTIDE1{A.P.Y.F.G.L}$PEPTIDE1,PEPTIDE1,1:R1-6:R2$$$V2.0), the figures for the IC50 in the assay with MDA-MB-231 and with KB [1] were 10.2 µM and 6.3 µM, respectively.

Turning to `CC(C)C[C@@H]1NC(=O)[C@H](C)NC(=O)[C@H](Cc2ccccc2)NC(=O)[C@H](Cc2ccc(O)cc2)NC(=O)[C@@H]2CCCN2C(=O)CNC1=O` (HELM PEPTIDE1{A.L.G.P.Y.F}$PEPTIDE1,PEPTIDE1,1:R1-6:R2$$$V2.0), the IC50 with MDA-MB-231 came out at 7.7 µM; with KB [1] it was 7.8 µM.

`CC(C)C[C@@H]1NC(=O)CNC(=O)[C@H](Cc2ccccc2)NC(=O)[C@H](Cc2ccc(O)cc2)NC(=O)[C@@H]2CCCN2C(=O)CNC1=O` [Cherimolacyclopeptide E] (HELM PEPTIDE1{F.G.L.G.P.Y}$PEPTIDE1,PEPTIDE1,1:R1-6:R2$$$V2.0): the figures for the 50% cytotoxic concentration (CC50) in assay [2] and in assay [4] were 4.96 µM and 2.76 µM, respectively. The MIC in the assay with Pseudomonas aeruginosa, against Candida albicans and in the assay on Escherichia coli was 6 µg/mL (≈ 9.45 µM) throughout. For the same compound, the IC50 with KB [3], with MDA-MB-231, in the assay with Jurkat, in the assay with MOLT-4 and in the assay with KB [1] was over 10 µM each time.

Values taken from ChEMBL document CHEMBL2163246 (J Nat Prod, 2012).
